# Tests used:
# [1] = test system: BT-549; experiment: Cytotoxicity against human BT549 cells assessed as cell growth at 5 uM by SRB assay; type: functional; conditions: read-out: Activity
# [2] = test system: NCI-H522; experiment: Cytotoxicity against human NCI-H522 cells assessed as cell growth at 0.5 uM by SRB assay; type: functional; conditions: read-out: Activity
# [3] = test system: A498; experiment: Cytotoxicity against human A498 cells assessed as cell growth at 0.005 uM by SRB assay; type: functional; conditions: read-out: Activity
# [4] = test system: MDA-MB-468; experiment: Cytotoxicity against human MDA-MB-468 cells assessed as cell growth at 0.5 uM by SRB assay; type: functional; conditions: read-out: Activity
# [5] = test system: SN12C; experiment: Cytotoxicity against human SN12C cells by SRB assay; type: functional
# How it was run: (§1)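 NCI-60 panel screen; 5-dose testing giving GI50 per cell line, plus a single 10 µM one-dose test. Method details not given beyond the NCI screen.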
# [6] = test system: SNB-19; experiment: Cytotoxicity against human SNB19 cells assessed as cell growth at 5 uM by SRB assay; type: functional; conditions: read-out: Activity
# [7] = test system: SF-295; experiment: Cytotoxicity against human SF295 cells assessed as cell growth at 50 uM by SRB assay; type: functional; conditions: read-out: Activity
# [8] = test system: SF-295; experiment: Cytotoxicity against human SF295 cells assessed as cell growth at 0.5 uM by SRB assay; type: functional; conditions: read-out: Activity
# [9] = test system: M14; experiment: Cytotoxicity against human M14 cells assessed as cell growth at 0.05 uM by SRB assay; type: functional; conditions: read-out: Activity
# [10] = Cytotoxicity against human Hs578T cells assessed as cell growth at 0.5 uM by SRB assay; type: functional; conditions: Hs-578T, read-out: Activity
# How it was run: (§2)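 Measured in the NCI-60 human tumour cell line panel using five-dose testing. Growth was recorded at each dose for each cell line, and a GI50 was derived for each line.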
# [11] = test system: COLO 205; experiment: Cytotoxicity against human COLO205 cells assessed as cell growth at 0.005 uM by SRB assay; type: functional; conditions: read-out: Activity
# [12] = test system: CCRF-CEM; experiment: Cytotoxicity against human CCRF-CEM cells assessed as cell growth at 0.005 uM by SRB assay; type: functional; conditions: read-out: Activity
# [13] = test system: SK-OV-3; experiment: Cytotoxicity against human SKOV3 cells assessed as cell growth at 0.05 uM by SRB assay; type: functional; conditions: read-out: Activity
# [14] = test system: A498; experiment: Cytotoxicity against human A498 cells assessed as cell growth at 0.5 uM by SRB assay; type: functional; conditions: read-out: Activity
# [15] = test system: MDA-MB-435; experiment: Cytotoxicity against human MDA-MB-435 cells assessed as cell growth at 0.005 uM by SRB assay; type: functional; conditions: read-out: Activity
# [16] = test system: SK-MEL-5; experiment: Cytotoxicity against human SK-MEL-5 cells assessed as cell growth at 0.05 uM by SRB assay; type: functional; conditions: read-out: Activity
# [17] = test system: HL-60(TB); experiment: Cytotoxicity against human HL-60(TB) cells assessed as cell growth at 0.005 uM by SRB assay; type: functional; conditions: read-out: Activity; how it was run: as §2
# [18] = test system: MDA-MB-231; experiment: Cytotoxicity against human MDA-MB-231/ATCC cells by SRB assay; type: functional; how it was run: as §1
# [19] = test system: UACC-257; experiment: Cytotoxicity against human UACC257 cells assessed as cell growth at 0.005 uM by SRB assay; type: functional; conditions: read-out: Activity
# [20] = molecular target: DNA topoisomerase 2-alpha (Homo sapiens) (UniProt P11388); experiment: Inhibition of full-length human recombinant topoisomerase 2-alpha mediated relaxation and cleavage of supercoiled pBR322 plasmid DNA to linear DNA by ethidium bromide staining based gel electrophoresis assay
# Chain of DNA topoisomerase 2-alpha (Homo sapiens) (P11388 whole entry): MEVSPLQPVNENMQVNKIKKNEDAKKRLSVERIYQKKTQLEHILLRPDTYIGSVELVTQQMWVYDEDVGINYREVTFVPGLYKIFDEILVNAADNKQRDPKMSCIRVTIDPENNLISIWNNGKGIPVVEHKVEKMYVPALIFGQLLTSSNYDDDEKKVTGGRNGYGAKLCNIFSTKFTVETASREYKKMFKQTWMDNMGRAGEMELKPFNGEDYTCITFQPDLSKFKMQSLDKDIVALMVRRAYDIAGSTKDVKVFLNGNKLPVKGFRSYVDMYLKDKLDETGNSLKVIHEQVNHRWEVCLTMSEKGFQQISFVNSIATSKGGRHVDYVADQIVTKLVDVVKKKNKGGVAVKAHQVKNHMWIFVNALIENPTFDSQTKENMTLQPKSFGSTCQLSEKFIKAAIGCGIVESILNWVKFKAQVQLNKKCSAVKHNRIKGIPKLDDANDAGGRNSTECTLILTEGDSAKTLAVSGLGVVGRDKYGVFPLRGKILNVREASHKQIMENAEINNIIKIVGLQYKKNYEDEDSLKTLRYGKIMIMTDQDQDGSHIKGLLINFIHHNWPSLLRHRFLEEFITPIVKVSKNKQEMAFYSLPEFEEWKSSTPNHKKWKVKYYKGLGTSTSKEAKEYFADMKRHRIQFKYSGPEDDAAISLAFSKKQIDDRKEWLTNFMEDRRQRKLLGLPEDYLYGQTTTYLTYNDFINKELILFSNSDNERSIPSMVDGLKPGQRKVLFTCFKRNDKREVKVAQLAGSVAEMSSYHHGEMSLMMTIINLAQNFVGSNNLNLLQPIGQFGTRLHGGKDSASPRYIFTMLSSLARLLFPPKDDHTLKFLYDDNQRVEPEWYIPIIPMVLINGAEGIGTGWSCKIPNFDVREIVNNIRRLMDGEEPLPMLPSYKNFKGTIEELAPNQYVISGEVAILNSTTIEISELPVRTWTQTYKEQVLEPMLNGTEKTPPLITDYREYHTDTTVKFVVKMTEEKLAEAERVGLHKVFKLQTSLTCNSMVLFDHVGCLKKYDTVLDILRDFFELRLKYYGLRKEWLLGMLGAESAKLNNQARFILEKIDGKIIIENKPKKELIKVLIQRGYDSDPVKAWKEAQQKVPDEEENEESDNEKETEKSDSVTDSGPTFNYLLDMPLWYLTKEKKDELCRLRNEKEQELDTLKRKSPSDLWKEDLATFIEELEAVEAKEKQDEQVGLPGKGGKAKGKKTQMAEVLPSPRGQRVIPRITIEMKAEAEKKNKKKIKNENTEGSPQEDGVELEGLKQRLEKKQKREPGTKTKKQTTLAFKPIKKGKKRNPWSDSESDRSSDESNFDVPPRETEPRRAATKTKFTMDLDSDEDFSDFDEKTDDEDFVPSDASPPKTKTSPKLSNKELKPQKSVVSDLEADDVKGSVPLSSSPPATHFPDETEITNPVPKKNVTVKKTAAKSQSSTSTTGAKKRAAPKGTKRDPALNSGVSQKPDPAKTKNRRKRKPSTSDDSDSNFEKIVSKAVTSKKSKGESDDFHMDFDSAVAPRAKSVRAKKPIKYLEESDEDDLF
# How it was run: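 Recombinant full-length human topoisomerase IIα with supercoiled pBR322 DNA at 37 °C. Components mixed on ice before drug addition. Complexes trapped with SDS; products run on ethidium bromide gels. Linear DNA identified against a HindIII-linearized marker; repeated on three days.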
# [21] = test system: SW-620; experiment: Cytotoxicity against human SW620 cells by SRB assay; type: functional; how it was run: as §1
# [22] = test system: CCRF-CEM; experiment: Cytotoxicity against human CCRF-CEM cells assessed as cell growth at 50 uM by SRB assay; type: functional; conditions: read-out: Activity
# [23] = test system: NCI-H322M; experiment: Cytotoxicity against human NCI-H322M cells assessed as cell growth at 0.05 uM by SRB assay; type: functional; conditions: read-out: Activity
# [24] = test system: MOLT-4; experiment: Cytotoxicity against human MOLT4 cells assessed as cell growth at 0.005 uM by SRB assay; type: functional; conditions: read-out: Activity
# [25] = test system: OVCAR-8; experiment: Cytotoxicity against human OVCAR8 cells assessed as cell growth at 50 uM by SRB assay; type: functional; conditions: read-out: Activity
# [26] = test system: CCRF-CEM; experiment: Cytotoxicity against human CCRF-CEM cells assessed as cell growth at 0.5 uM by SRB assay; type: functional; conditions: read-out: Activity
# [27] = Cytotoxicity against human Hs578T cells assessed as cell growth at 0.05 uM by SRB assay; type: functional; conditions: Hs-578T, read-out: Activity; how it was run: as §2
# [28] = test system: RXF 393; experiment: Cytotoxicity against human RXF393 cells assessed as cell growth at 0.005 uM by SRB assay; type: functional; conditions: read-out: Activity
# [29] = test system: HL-60(TB); experiment: Cytotoxicity against human HL-60(TB) cells assessed as cell growth at 50 uM by SRB assay; type: functional; conditions: read-out: Activity; how it was run: as §2
# [30] = test system: UACC-62; experiment: Cytotoxicity against human UACC62 cells by SRB assay; type: functional; how it was run: as §1
# [31] = test system: SK-OV-3; experiment: Cytotoxicity against human SKOV3 cells by SRB assay; type: functional; how it was run: as §1
# [32] = test system: SN12C; experiment: Cytotoxicity against human SN12C cells assessed as cell growth at 0.05 uM by SRB assay; type: functional; conditions: read-out: Activity
# [33] = test system: OVCAR-3; experiment: Cytotoxicity against human OVCAR3 cells assessed as cell growth at 0.05 uM by SRB assay; type: functional; conditions: read-out: Activity
# [34] = test system: LOX IMVI; experiment: Cytotoxicity against human LOXIMVI cells assessed as cell growth at 5 uM by SRB assay; type: functional; conditions: read-out: Activity
# [35] = test system: NCI-H23; experiment: Cytotoxicity against human NCI-H23 cells assessed as cell growth at 50 uM by SRB assay; type: functional; conditions: read-out: Activity
# [36] = test system: RXF 393; experiment: Cytotoxicity against human RXF393 cells assessed as cell growth at 0.05 uM by SRB assay; type: functional; conditions: read-out: Activity
# [37] = Cytotoxicity against human Hs578T cells by SRB assay; type: functional; conditions: Hs-578T; how it was run: as §2
# [38] = test system: KM12; experiment: Cytotoxicity against human KM12 cells assessed as cell growth at 0.005 uM by SRB assay; type: functional; conditions: read-out: Activity
# [39] = test system: MDA-MB-435; experiment: Cytotoxicity against human MDA-MB-435 cells assessed as cell growth at 50 uM by SRB assay; type: functional; conditions: read-out: Activity
# [40] = Cytotoxicity against human NCI-ADR-RES cells assessed as cell growth at 50 uM by SRB assay; type: functional; conditions: read-out: Activity
# [41] = read-out: LC50 (the source's name)
# [42] = read-out: pLC50 (the source's name) (converted)
smiles,measurement,setting,value
COc1cc([C@@H]2c3cc4c(cc3[C@@H](NC(=O)CN3CCN(CCCCCCCCCCN5CCN(CC(=O)N[C@@H]6c7cc8c(cc7[C@@H](c7cc(OC)c(O)c(OC)c7)[C@H]7C(=O)OC[C@@H]76)OCO8)CC5)CC3)[C@H]3COC(=O)[C@H]23)OCO4)cc(OC)c1O,growth at 5 µM,[1],-66%
same,growth at 0.5 µM,[2],14%
same,growth at 0.005 µM,[3],73%
same,growth at 0.5 µM,[4],73%
same,GI50,[5]; read-out: GI50,0.185 µM
same,CC50,[5]; [41],> 50 µM
same,TGI,[5]; read-out: TGI,5.82 µM
same,GI50,[5]; read-out: pGI50 (converted),0.186 µM
same,CC50,[5]; [42],> 50.1 µM
same,TGI,[5]; read-out: pTGI (converted),5.89 µM
same,growth at 5 µM,[6],-81%
same,growth at 50 µM,[7],-44%
same,growth at 0.5 µM,[8],61%
same,growth at 0.05 µM,[9],94%
same,growth at 0.5 µM,[10],77%
same,growth at 0.005 µM,[11],90%
same,growth at 0.005 µM,[12],97%
same,growth at 0.05 µM,[13],85%
same,growth at 0.5 µM,[14],51%
same,growth at 0.005 µM,[15],96%
same,growth at 0.05 µM,[16],96%
same,growth at 0.005 µM,[17],96%
same,GI50,[18]; read-out: GI50,0.958 µM
same,CC50,[18]; [41],18.3 µM
same,TGI,[18]; read-out: TGI,2.28 µM
same,GI50,[18]; read-out: pGI50 (converted),0.955 µM
same,CC50,[18]; [42],18.2 µM
same,TGI,[18]; read-out: pTGI (converted),2.29 µM
same,growth at 0.005 µM,[19],96%
same,Effect on topoisomerase 2-alpha DNA cleavage (qualitative),[20],Dose-dependent effect
same,GI50,[21]; read-out: GI50,0.372 µM
same,CC50,[21]; [41],3.38 µM
same,TGI,[21]; read-out: TGI,1.33 µM
same,GI50,[21]; read-out: pGI50 (converted),0.372 µM
same,CC50,[21]; [42],3.8 µM
same,TGI,[21]; read-out: pTGI (converted),1.32 µM
same,growth at 50 µM,[22],2%
same,growth at 0.05 µM,[23],92%
same,growth at 0.005 µM,[24],88%
same,growth at 50 µM,[25],-19%
same,growth at 0.5 µM,[26],4%
same,growth at 0.05 µM,[27],95%
same,growth at 0.005 µM,[28],88%
same,growth at 50 µM,[29],-46%
same,GI50,[30]; read-out: GI50,7.23 µM
same,CC50,[30]; [41],> 50 µM
same,TGI,[30]; read-out: TGI,24.1 µM
same,GI50,[30]; read-out: pGI50 (converted),7.24 µM
same,CC50,[30]; [42],> 50.1 µM
same,TGI,[30]; read-out: pTGI (converted),24 µM
same,GI50,[31]; read-out: GI50,0.557 µM
same,CC50,[31]; [41],16.5 µM
same,TGI,[31]; read-out: TGI,5.43 µM
same,GI50,[31]; read-out: pGI50 (converted),0.562 µM
same,CC50,[31]; [42],16.6 µM
same,TGI,[31]; read-out: pTGI (converted),5.37 µM
same,growth at 0.05 µM,[32],80%
same,growth at 0.05 µM,[33],73%
same,growth at 5 µM,[34],-80%
same,growth at 50 µM,[35],-92%
same,growth at 0.05 µM,[36],84%
same,GI50,[37]; read-out: GI50,2.8 µM
same,CC50,[37]; [41],> 50 µM
same,TGI,[37]; read-out: TGI,22.2 µM
same,GI50,[37]; read-out: pGI50 (converted),2.82 µM
same,CC50,[37]; [42],> 50.1 µM
same,TGI,[37]; read-out: pTGI (converted),22.4 µM
same,growth at 0.005 µM,[38],97%
same,growth at 50 µM,[39],-40%
same,growth at 50 µM,[40],23%

# From ChEMBL document CHEMBL3588757, “Structure-based design, synthesis and biological testing of piperazine-linked bis-epipodophyllotoxin etoposide analogs” (Bioorg Med Chem, 2015)
